Consider one compound from ChEMBL document CHEMBL3580565, “Synthesis and Biological Evaluation of Cyclopentaquinoline Derivatives as Nonsteroidal Glucocorticoid Receptor Antagonists” (J Med Chem, 2015).

Data set [1] in a line: Half life in Sprague-Dawley rat at 10 mg/kg, po by LC/MS/MS analysis. Type of data set: ADME, organism-based. As to conditions: in vivo. The procedure, abridged: (§1)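 Male Sprague–Dawley rats dosed orally (n = 4). Jugular vein blood sampled at 0.25, 0.5, 1, 2, 4, 6 and 24 h into heparin, plasma obtained by centrifugation. Concentrations determined by LC/MS/MS.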
For data set [2], the target named is T1, Glucocorticoid receptor (Homo sapiens, UniProt P04150).
T1 sequence (P04150 whole entry): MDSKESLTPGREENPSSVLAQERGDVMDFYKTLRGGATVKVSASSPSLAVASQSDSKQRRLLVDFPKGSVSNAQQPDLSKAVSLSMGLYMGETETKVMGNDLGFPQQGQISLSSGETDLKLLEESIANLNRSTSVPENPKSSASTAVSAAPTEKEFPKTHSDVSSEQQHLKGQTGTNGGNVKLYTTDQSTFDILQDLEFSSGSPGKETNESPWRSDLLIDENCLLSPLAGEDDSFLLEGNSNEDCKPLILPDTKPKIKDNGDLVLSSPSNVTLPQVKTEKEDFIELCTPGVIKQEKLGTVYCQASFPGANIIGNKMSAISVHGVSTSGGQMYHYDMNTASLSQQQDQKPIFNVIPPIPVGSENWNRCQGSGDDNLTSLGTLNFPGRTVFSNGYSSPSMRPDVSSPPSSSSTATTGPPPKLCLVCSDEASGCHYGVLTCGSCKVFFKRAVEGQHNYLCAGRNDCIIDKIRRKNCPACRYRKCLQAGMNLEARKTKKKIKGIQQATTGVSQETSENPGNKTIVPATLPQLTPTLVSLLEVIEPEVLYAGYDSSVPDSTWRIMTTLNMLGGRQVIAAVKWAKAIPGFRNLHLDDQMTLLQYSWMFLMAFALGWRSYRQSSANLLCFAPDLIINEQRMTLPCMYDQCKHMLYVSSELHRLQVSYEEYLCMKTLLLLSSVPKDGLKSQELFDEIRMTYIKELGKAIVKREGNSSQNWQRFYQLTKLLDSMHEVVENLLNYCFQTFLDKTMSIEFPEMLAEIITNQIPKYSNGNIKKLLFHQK
Description: Antagonist activity at human glucocorticoid receptor transfected in CHOK1 cells assessed as inhibition of dexamethasone-induced receptor transcriptional activity after 6 hrs by luciferase reporter gene assay. It is filed as cell-based, CHO-K1.

Data set [3] can be described thus: AUC (0 to infinity) in Sprague-Dawley rat at 10 mg/kg, po by LC/MS/MS analysis. Type of data set: ADME, organism-based. Set-up: dose 10 mg/kg, time infinity, route oral. The following applies: in vivo. The procedure, abridged:
as §1

In data set [4] the target is T2, Progesterone receptor (Homo sapiens, UniProt P06401).
T2 sequence (P06401 whole entry): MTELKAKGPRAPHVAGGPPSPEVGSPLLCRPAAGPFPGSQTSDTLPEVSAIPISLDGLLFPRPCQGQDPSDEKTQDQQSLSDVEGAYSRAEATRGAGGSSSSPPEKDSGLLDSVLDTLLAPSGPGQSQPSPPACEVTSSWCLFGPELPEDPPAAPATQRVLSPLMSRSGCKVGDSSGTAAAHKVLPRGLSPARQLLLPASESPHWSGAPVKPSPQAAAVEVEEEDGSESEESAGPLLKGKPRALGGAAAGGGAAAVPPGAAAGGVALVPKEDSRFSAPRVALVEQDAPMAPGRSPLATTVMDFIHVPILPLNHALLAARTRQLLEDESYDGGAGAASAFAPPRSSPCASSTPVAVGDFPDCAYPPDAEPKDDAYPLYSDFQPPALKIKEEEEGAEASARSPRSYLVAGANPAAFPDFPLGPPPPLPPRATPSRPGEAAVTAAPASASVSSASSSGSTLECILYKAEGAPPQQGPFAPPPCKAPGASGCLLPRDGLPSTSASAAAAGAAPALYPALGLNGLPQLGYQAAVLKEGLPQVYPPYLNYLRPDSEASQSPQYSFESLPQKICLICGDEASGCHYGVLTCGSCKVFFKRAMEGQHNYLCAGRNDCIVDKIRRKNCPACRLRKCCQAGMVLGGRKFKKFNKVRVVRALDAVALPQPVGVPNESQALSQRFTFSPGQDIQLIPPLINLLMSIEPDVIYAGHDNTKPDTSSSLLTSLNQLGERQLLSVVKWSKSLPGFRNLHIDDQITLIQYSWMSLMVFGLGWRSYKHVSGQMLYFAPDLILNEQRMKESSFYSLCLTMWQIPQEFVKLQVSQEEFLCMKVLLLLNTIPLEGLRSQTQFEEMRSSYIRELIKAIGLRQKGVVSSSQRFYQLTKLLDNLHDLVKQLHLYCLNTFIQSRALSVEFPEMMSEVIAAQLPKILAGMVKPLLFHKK
The data set can be described thus: Displacement of [3H]-progesterone from cytosolic fraction of human recombinant progesterone-B receptor by scintillation counting analysis.

The target in data set [5] is T3, Mineralocorticoid receptor (Homo sapiens, UniProt P08235).
T3 sequence (P08235 whole entry): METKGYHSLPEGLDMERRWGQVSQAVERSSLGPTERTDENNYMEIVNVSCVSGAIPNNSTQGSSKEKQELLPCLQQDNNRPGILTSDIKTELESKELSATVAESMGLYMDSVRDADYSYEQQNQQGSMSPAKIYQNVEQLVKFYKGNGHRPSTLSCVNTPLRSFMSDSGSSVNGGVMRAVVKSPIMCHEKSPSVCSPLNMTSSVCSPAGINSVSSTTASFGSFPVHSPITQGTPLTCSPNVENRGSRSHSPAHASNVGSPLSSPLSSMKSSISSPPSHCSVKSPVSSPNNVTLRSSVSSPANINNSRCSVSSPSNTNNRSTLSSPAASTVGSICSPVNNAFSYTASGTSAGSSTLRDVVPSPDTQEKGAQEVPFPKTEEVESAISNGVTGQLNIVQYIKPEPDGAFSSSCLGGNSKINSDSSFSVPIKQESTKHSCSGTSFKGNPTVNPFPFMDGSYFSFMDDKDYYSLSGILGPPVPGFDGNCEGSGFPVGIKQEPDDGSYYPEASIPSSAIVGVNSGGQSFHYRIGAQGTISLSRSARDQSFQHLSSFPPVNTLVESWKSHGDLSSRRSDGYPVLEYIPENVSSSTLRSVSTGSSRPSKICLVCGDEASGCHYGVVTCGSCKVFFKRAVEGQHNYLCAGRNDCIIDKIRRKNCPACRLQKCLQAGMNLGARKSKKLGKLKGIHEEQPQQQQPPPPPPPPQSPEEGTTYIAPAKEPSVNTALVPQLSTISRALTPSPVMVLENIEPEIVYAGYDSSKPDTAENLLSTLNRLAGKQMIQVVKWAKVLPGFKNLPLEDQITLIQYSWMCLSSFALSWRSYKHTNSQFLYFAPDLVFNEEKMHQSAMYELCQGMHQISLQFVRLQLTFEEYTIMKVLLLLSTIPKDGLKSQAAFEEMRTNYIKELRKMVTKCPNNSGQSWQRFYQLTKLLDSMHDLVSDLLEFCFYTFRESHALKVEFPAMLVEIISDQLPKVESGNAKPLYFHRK
Description: Displacement of [3H]-aldosterone from cytosolic fraction of human recombinant mineralocorticoid receptor by scintillation counting analysis.

Data set [6] relates to Rattus norvegicus. Description: Antidepressant-like activity in Wistar rat assessed as immobility time at 10 mg/kg, po administered at 1, 5, 23.5 hrs prior to testing measured for 5 mins by forced swimming test (reference value: 211.3 to 232.2 secs). Type of data set: functional.

Each structure is given as a SMILES string.

In data set [1], `Cc1noc(C)c1-c1cc2c(c3c1CCC3)NC(C)(C)C(=O)C2(C)C` showed a half-life of 4.6 h. Moreover, the IC50 in data set [2] is 0.03 µM. Besides, the AUC(0-inf) in data set [3] was determined as 2.71 µg·h/mL. The Ki is 1.48 µM in data set [4] and greater than 3 µM in data set [5]. For the same compound, the Time in data set [6] is 206.8 s.
